Measurements taken from ChEMBL document CHEMBL4340513, “Dual-targeting Rutaecarpine-NO donor hybrids as novel anti-hypertensive agents by promoting release of CGRP” (Eur J Med Chem, 2019).
The source made the active and inactive calls. No cut-off for these calls is given here.

Key:
Aorta [1] = test: Vasodilating activity in Sprague-Dawley rat aortic rings assessed as reduction in phenylephrine-induced contractions; format: functional, tissue-based
In short: (§1)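 Thoracic aorta rings (4 mm) from male SD rats (250-300 g, chloral hydrate anesthesia), cleaned of fat and connective tissue and held at 2 g resting force in Krebs' solution. After KCl response, washout and 30 min re-equilibration, rings got L-cysteine (1 µM final, 10 min), then phenylephrine contraction (2 µM final). Cumulative concentration–response curve at 10^-9–10^-6 M final gave EC50. DMSO ≤0.1%.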

Aorta [2] = test: Vasodilating activity in Sprague-Dawley rat aortic rings assessed as reduction in phenylephrine-induced contractions relative to control; format: functional; in short: as §1
Aorta [3] = test: Vasodilating activity in Sprague-Dawley rat aortic rings assessed as reduction in phenylephrine-induced contractions in presence of L-cysteine and TRPV1 antagonist capsazepine; format: functional, tissue-based
In short: (§2)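 SD rat aortic rings were prepared as for the standard ring assay and randomly grouped. They were preincubated 10 min with L-cysteine (1 µM final) alone or with HC030031 (10 µM), capsazepine (10 µM), both, or CGRP(8-37) (10 µM, in water), all final. Phenylephrine contraction (2 µM final) preceded a cumulative concentration–response curve at 10^-9–10^-6 M final. Mean, n = 5.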

Aorta [4] = test: Vasodilating activity in Sprague-Dawley rat aortic rings assessed as reduction in phenylephrine-induced contractions in presence of L-cysteine and TRPA1 antagonist HC030031; format: functional, tissue-based; in short: as §2
Aorta [5] = test: Vasodilating activity in Sprague-Dawley rat aortic rings assessed as reduction in phenylephrine-induced contractions in presence of L-cysteine and CGRP receptor antagonist CGRP(8 to 37); format: functional, tissue-based; in short: as §2
Rattus norvegicus [6] = test: Antihypertensive activity in carotid cannulated Sprague-Dawley rat assessed as reduction in systolic arterial pressure at 20 to 40 mg/kg, ip measured within 2 hrs relative to rutaecarpine; format: functional, organism-based
In short: (§3)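 Male SD rats (250-300 g) under sodium pentobarbital (40 mg/kg, 10 mg/kg supplements), kept at 37°C and tracheotomized. The right carotid artery was cannulated to a pressure transducer. Once pressure was stable, compounds suspended in sodium carboxymethyl cellulose were given i.p. at 20 or 40 mg/kg. Arterial pressure was recorded continuously for 2 h to derive its decrease.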

Rattus norvegicus [7] = test: Antihypertensive activity in carotid cannulated Sprague-Dawley rat assessed as reduction in diastolic arterial pressure at 20 to 40 mg/kg, ip measured within 2 hrs relative to rutaecarpine; format: functional, organism-based; in short: as §3
Rattus norvegicus [8] = test: Increase in CGRP level in Sprague-Dawley rat blood at 20 to 40 mg/kg, ip by ELISA; format: functional, organism-based
In short: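 Rat serum CGRP was quantified with a commercial CGRP ELISA kit per the manufacturer. Optical density was read at 450 nm and concentrations were expressed as pg/mL.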

Aorta [9] = test: Vasodilating activity in Sprague-Dawley rat aortic rings assessed as reduction in phenylephrine-induced contractions at 1:1 ratio of test compound to furoxan; format: functional, tissue-based
Aorta [10] = test: Vasodilating activity in Sprague-Dawley rat aortic rings assessed as reduction in phenylephrine-induced contractions at 1:1 ratio of test compound to furoxan relative to control; format: functional

Row | Structure (SMILES) | EC50 (Aorta [1]) | Emax (Aorta [2]) | further results
1 | O=c1c2cc(OCCOCCOCCNCc3c(-c4ccccc4)no[n+]3[O-])ccc2nc2n1CCc1c-2[nH]c2ccccc12 | 774 nM | 54.6% | 
2 | O=c1c2ccccc2nc2n1CCc1c-2[nH]c2ccc(OCCOCCOCCNCc3c(-c4ccccc4)no[n+]3[O-])cc12 | 112 nM | 64.2% | 
3 | CC(C)c1ccc(-c2no[n+]([O-])c2CNCCOCCOCCOc2ccc3nc4n(c(=O)c3c2)CCc2c-4[nH]c3ccccc23)cc1 | 2590 nM | 40.9% | 
4 | O=c1c2cc(OCCOCCOCCNCc3c(-c4cccc5ccccc45)no[n+]3[O-])ccc2nc2n1CCc1c-2[nH]c2ccccc12 | 1410 nM | 45.3% | 
5 | O=c1c2cc(OCCOCCOCCNCc3c(-c4ccoc4)no[n+]3[O-])ccc2nc2n1CCc1c-2[nH]c2ccccc12 | 22500 nM | 30.6% | 
6 | CCOc1ccccc1-c1no[n+]([O-])c1CNCCOCCOCCOc1ccc2nc3n(c(=O)c2c1)CCc1c-3[nH]c2ccccc12 | 116 nM | 69.9% | 
7 | O=c1c2cc(OCc3c(-c4ccccc4)no[n+]3[O-])ccc2nc2n1CCc1c-2[nH]c2ccccc12 | 13.1 nM | 85.2% | Activity (Aorta [3]): inactive; Activity (Aorta [4]): inactive; Activity (Aorta [5]): inactive; Activity (Rattus norvegicus [6]): Active; Activity (Rattus norvegicus [7]): Active; Activity (Rattus norvegicus [8]): inactive
8 | O=c1c2cc(OCCOCCOCCNCc3c(-c4ccsc4)no[n+]3[O-])ccc2nc2n1CCc1c-2[nH]c2ccccc12 | 30.7 nM | 73.6% | 
9 | O=c1c2ccccc2nc2n1CCc1c-2n(CCOCCOCCNCc2c(-c3ccccc3)no[n+]2[O-])c2ccccc12 | 2040 nM | 43.2% | 
10 | O=c1c2ccccc2nc2n1CCc1c-2[nH]c2ccccc12 [RUTAECARPINE] | 156 nM | 66.3% | EC50 (Aorta [9]): 29.7 nM; Emax (Aorta [10]): 75.3%; Activity (Rattus norvegicus [8]): inactive
11 | O=c1c2cc(OCCOCCOCCNCc3c(-c4cccc(F)c4)no[n+]3[O-])ccc2nc2n1CCc1c-2[nH]c2ccccc12 | 158 nM | 77.3% | 
12 | O=c1c2cc(OCCOCCNCc3c(-c4ccccc4)no[n+]3[O-])ccc2nc2n1CCc1c-2[nH]c2ccccc12 | 15.2 nM | 81.4% | 
